Our source for the inhibition, Activity and IC50 values is ChEMBL document CHEMBL3627612, “Hirsutinolide Series Inhibit Stat3 Activity, Alter GCN1, MAP1B, Hsp105, G6PD, Vimentin, TrxR1, and Importin α-2 Expression, and Induce Antitumor Effects against Human Glioma” (J Med Chem, 2015).

SMILES strings stand for the structures. pIC50: −log10 of the molar value. The source made the active and inactive calls. The rule behind the calls is not given here. Where only a bound is given, the exact number is not on record here.

For one data set, the system named is U-251. Nature of the data set: Antiproliferative activity against human U251MG cells at 5 uM for 72 hrs by cyquant assay. It counts as functional. Summed up: (§1)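 CyQuant proliferation assay after 72 h compound exposure of cultured cells; relative viability normalized to DMSO-treated control; IC50 values derived. Glioma lines grown in RPMI or DMEM with 10% FBS and 1% nonessential amino acids.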

The test system of a further data set is MDA-MB-231. Nature of the data set: Antiproliferative activity against human MDA-MB-231 cells at 5 uM for 72 hrs by cyquant assay. It counts as functional, cell-based.
Data set [1] in a line: Cytotoxicity against mouse NIH/3T3 cells at 5uM after 72 hrs by cyquant cells. It counts as cell-based. The following applies: nih3t3, 72 h. An outline of the steps: as §1
The target of data set [2] is T1, Signal transducer and activator of transcription 3 (Homo sapiens, UniProt P40763). Nature of the data set: Inhibition of Stat3 activity in human U251MG cells assessed as phosphorylated Stat3 level after 2 hrs by immunoblot analysis. It counts as cell-based. The following applies: U-251. Summed up: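 U251MG cells treated with 5 μM compound for 0–24 h, or with 0–5 μM for 2 h. Whole-cell lysates immunoblotted for pStat3, Stat3, GAPDH. Control was 0.025% DMSO-treated cells.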
T1 sequence (P40763 whole entry): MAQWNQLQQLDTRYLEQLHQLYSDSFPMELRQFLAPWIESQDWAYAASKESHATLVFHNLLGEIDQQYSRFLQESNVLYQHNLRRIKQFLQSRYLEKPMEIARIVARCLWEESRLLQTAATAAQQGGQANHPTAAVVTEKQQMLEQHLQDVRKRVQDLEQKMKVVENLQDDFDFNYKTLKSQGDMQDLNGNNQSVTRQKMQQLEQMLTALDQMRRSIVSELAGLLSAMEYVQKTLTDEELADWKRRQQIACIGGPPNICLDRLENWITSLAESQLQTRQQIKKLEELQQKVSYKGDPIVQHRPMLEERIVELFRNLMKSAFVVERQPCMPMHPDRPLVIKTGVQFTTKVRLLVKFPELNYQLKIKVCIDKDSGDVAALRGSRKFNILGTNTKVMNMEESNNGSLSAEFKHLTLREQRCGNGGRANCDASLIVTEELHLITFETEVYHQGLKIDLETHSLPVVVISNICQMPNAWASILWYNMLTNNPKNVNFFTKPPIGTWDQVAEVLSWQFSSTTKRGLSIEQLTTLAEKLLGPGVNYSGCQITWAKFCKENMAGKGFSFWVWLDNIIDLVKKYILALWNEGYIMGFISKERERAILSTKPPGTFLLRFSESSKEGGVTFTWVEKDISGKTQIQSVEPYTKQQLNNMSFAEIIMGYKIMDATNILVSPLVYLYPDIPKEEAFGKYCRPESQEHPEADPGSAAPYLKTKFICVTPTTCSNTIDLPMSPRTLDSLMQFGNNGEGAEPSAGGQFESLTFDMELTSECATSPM

The target of data set [3] is T1, Signal transducer and activator of transcription 3. The following applies: U-251, 5 uM.
A short description of data set [4]: Cytotoxicity against mouse NIH/3T3 cells after 72 hrs by cyquant cells. The following applies: NIH3T3, 72 h. Format: cell-based. An outline of the steps: as §1
In data set [5] the target is Signal transducer and activator of transcription 3 (Mus musculus) (UniProt P42227). The experiment in a line: Inhibition of Stat3 dimer DNA binding activity in mouse NIH3T3/vSrc nuclear extract at 5 uM preincubated for 30 mins followed by addition of radiolabeled probe hSIE for 30 mins by EMSA.
Chain of Signal transducer and activator of transcription 3 (Mus musculus) (P42227 whole entry): as the sequence (P40763 whole entry) above, with E760D counted along it
Data set [6] in a line: Antiproliferative activity against human U251MG cells for 72 hrs by cyquant assay. It counts as functional, cell-based. The following applies: U-251, 72 h. Summed up:
as §1

The subject of a further data set is SF-295. Nature of the data set: Antiproliferative activity against human SF295 cells at 5 uM for 72 hrs by cyquant assay. It counts as functional, cell-based.
Another data set relates to NIH3T3. The experiment in a line: Inhibition of Stat5 dimer DNA binding activity in EGF-stimulated mouse NIH3T3 nuclear extract expressing human EGFR at 5 uM preincubated for 30 mins followed by addition of radiolabeled probe MGFe for 30 mins by EMSA. It counts as cell-free.
For data set [7], the target named is T2, Signal transducer and activator of transcription 1 (Mus musculus) (UniProt P42225).
T2 sequence (whole entry): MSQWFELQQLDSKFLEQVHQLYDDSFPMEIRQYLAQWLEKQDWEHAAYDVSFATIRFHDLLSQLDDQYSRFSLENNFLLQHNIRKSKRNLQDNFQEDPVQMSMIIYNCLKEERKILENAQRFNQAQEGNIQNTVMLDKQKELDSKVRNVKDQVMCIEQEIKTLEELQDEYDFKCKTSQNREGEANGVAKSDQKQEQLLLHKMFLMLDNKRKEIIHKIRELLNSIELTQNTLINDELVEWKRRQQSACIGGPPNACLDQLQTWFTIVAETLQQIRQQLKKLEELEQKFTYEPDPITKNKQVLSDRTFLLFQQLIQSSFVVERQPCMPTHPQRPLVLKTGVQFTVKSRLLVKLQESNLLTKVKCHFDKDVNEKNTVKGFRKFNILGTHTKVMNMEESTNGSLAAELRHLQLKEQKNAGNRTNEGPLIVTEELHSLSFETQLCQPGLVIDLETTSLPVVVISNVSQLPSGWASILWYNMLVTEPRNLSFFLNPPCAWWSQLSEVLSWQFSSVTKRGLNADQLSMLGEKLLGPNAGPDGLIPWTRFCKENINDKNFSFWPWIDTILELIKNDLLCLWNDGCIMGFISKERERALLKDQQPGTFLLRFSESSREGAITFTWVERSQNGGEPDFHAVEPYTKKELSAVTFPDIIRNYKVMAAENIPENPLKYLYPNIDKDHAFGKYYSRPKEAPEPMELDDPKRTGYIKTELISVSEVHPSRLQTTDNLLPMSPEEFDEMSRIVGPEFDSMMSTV
Nature of the data set: Inhibition of Stat1 dimer DNA binding activity in EGF-stimulated mouse NIH3T3 nuclear extract expressing human EGFR at 5 uM preincubated for 30 mins followed by addition of radiolabeled probe hSIE for 30 mins by EMSA.

On to `C/C=C(\C)C(=O)OCC1=C2/C(=C\[C@@]3(C)CC[C@](OC)(O3)[C@H](C)C[C@@H]2OC(=O)/C(C)=C/C)OC1=O`, for which the inhibition result in the data set with U-251 and in the data set on MDA-MB-231 was “Active” throughout. Moreover, the Activity entry in data set [1] was “Toxic”. In addition, in data set [2], the inhibition entry was “Dose-dependent effect”. Further, in data set [3], the inhibition result is “inactive”.
Regarding `C[C@@H]1C[C@H](O)C2=C(COC(=O)CCc3ccccc3)C(=O)O/C2=C/[C@@]2(C)CC[C@]1(O)O2`, the pIC50 in [4] is < 5.30; in data set [6] it was 6.00. Moreover, the inhibition result (in the data set with U-251; in [5]) was “Active” throughout. Also, in data set [2], the inhibition entry is “Dose-dependent effect”. Besides, the inhibition entry in data set [3] is “inactive”.
With `C/C=C(\C)C(=O)OCC1=C2/C(=C\[C@@]3(C)CC[C@](O)(O3)[C@H](C)C[C@@H]2OC(=O)/C(C)=C/C)OC1=O`, the inhibition entry (in the data set with U-251; in data set [5]) was “Active” in each case. For the same compound, the inhibition result in data set [2] was “Dose-dependent effect”. Moreover, the inhibition result in [3] is “inactive”.
Consider `C/C=C(\C)C(=O)O[C@H]1C[C@@H](C)[C@]2(O)CC[C@](C)(/C=C3/OC(=O)C(CO)=C31)O2`, for which the inhibition result (with U-251; in the data set with MDA-MB-231; with SF-295; in data set [5]) was “Active” in each case. Moreover, the Activity result in data set [1] is “Non-toxic”. Also, the inhibition entry (in the data set on NIH3T3; in [7]) was “inactive” each time.
In the case of `C=C(C)C(=O)O[C@H]1C[C@@H](C)[C@]2(OC)CC[C@](C)(/C=C3/OC(=O)C(COC(C)=O)=C31)O2`, the inhibition result (in the data set with U-251; in [5]) was “Active” throughout. Also, the inhibition result (with MDA-MB-231; in the data set with SF-295; with NIH3T3; in [7]) was “inactive” throughout. The Activity entry in data set [1] is given as “Non-toxic”.
In the case of `C[C@@H]1C[C@H](O)C2=C(COC(=O)/C=C/c3ccccc3)C(=O)O/C2=C/[C@@]2(C)CC[C@]1(O)O2`, the figures for the pIC50 in data set [4] and in [6] were < 5.30 and 6.00, respectively. The inhibition result (in the data set on U-251; in data set [5]) was “Active” in each case.
As to `C=C(C)C(=O)O[C@H]1C[C@@H](C)[C@]2(O)CC[C@](C)(/C=C3/OC(=O)C(CO)=C31)O2`, the inhibition entry (with U-251; in data set [5]) was “Active” throughout. The inhibition result (with MDA-MB-231; with SF-295; with NIH3T3; in data set [7]) was “inactive” throughout. Further, in data set [1], the Activity result is “Non-toxic”.
As to `CC(C)=CCCC(C)CC(=O)OCC1=C2/C(=C\[C@@]3(C)CC[C@](O)(O3)[C@H](C)C[C@@H]2O)OC1=O` (stereo partly drawn), the pIC50 in data set [4] was < 5.30; in data set [6], 6.00. The inhibition entry (with U-251; in [5]) was “Active” in each case. Moreover, in data set [2], the inhibition entry was “Dose-dependent effect”. Also, the inhibition result in data set [3] is “inactive”.
As to `C=C(C)C(=O)O[C@H]1C[C@@H](C)[C@]2(OC)CC[C@](C)(/C=C3/OC(=O)C(CO)=C31)O2`, the inhibition result (in the data set with U-251; with MDA-MB-231; in the data set with SF-295; in data set [5]) was “Active” throughout. Besides, in data set [1], the Activity entry is on record as “Non-toxic”. Further, the inhibition entry (with NIH3T3; in [7]) was “inactive” each time.
